≈ marks a conversion by molar mass, not a printed value. Calls of active or inactive are those of the source.
Key:
[1] = test system: Kocuria rhizophila; assay: Antibacterial activity against Kocuria rhizophila ATCC 9341 by broth microdilution method; assay type: functional; conditions: DC2201
Outline: (§1)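 Broth microdilution per NCCLS. Compounds dissolved in DMSO as 10 mg/mL stock, diluted in Mueller Hinton broth (bacteria) or Sabouraud dextrose broth (fungi). Amikacin served as the positive control for bacteria and nystatin for fungi.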

[2] = test system: Clostridium sporogenes; assay: Antibacterial activity against Clostridium sporogenes ATCC 19404 by broth microdilution method; assay type: functional; outline: as §1
[3] = test system: Salmonella enteritidis; assay: Antibacterial activity against Salmonella enterica subsp. enterica serovar Enteritidis ATCC 13076 by broth microdilution method; assay type: functional; outline: as §1
[4] = test system: Bacillus spizizenii; assay: Antibacterial activity against Bacillus subtilis ATCC 6633 by broth microdilution method; assay type: functional; outline: as §1
[5] = test system: Escherichia coli; assay: Antibacterial activity against Escherichia coli ATCC 25922 by broth microdilution method; assay type: functional; outline: as §1
[6] = test system: Saccharomyces cerevisiae; assay: Antifungal activity against Saccharomyces cerevisiae ATCC 9763 by broth microdilution method; assay type: functional; outline: as §1
[7] = test system: Staphylococcus aureus; assay: Antibacterial activity against Staphylococcus aureus ATCC 6538 by broth microdilution method; assay type: functional; outline: as §1
[8] = test system: NCI-H460; assay: Cytotoxicity against human NCI-H460 cells after 72 hrs by MTT assay; assay type: functional, cell-based; conditions: NCI-H460, 72 h
Outline: (§2)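 Seeding in 96-well plates at 1000 (NCI-H460), 2000 (NCI-H460/R) or 4000 (HaCaT) cells/well, treated after 24 h for 72 h. MTT at 0.4 mg/mL final, 4 h at 37 °C. Formazan dissolved in DMSO, absorbance read at 540 nm. Inhibition % = (1 − A treated/A untreated)×100. IC30 and IC50 obtained by linear regression.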

[9] = test system: HaCaT; assay: Cytotoxicity against human HaCaT cells after 72 hrs by MTT assay; assay type: cell-based; conditions: for IC50: Homo sapiens, HaCaT; for IC30: human, hacat; outline: as §2
[10] = test system: Micrococcus luteus; assay: Antibacterial activity against Micrococcus luteus ATCC 10240 by broth microdilution method; assay type: functional; outline: as §1
[11] = test system: Micrococcus luteus; assay: Antibacterial activity against Micrococcus luteus ATCC 4698 by broth microdilution method; assay type: functional; conditions: NCTC 2665; outline: as §1
[12] = test system: NCI-H460; assay: Cytotoxicity against multidrug resistant human NCI-H460 cells after 72 hrs by MTT assay; assay type: functional, cell-based; conditions: NCI-H460, 72 h; outline: as §2
[13] = test system: Proteus hauseri; assay: Antibacterial activity against Proteus hauseri ATCC 13315 by broth microdilution method; assay type: functional; outline: as §1
[14] = test system: Candida albicans; assay: Antifungal activity against Candida albicans ATCC 10231 by broth microdilution method; assay type: functional; outline: as §1
[15] = test system: Pseudomonas aeruginosa; assay: Antibacterial activity against Pseudomonas aeruginosa ATCC 9027 by broth microdilution method; assay type: functional; outline: as §1
[16] = test system: Aspergillus brasiliensis; assay: Antifungal activity against Aspergillus brasiliensis ATCC 16404 by broth microdilution method; assay type: functional; outline: as §1
[17] = test system: NCI-H460; assay: Selectivity ratio of IC30/IC50 for human NCI-H460 cells to IC30/IC50 for multidrug resistant human NCI-H460 cells; assay type: functional
Outline: (§3)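 Fold threshold of 1.5 used to call selectivity to cancer cells, resistance, or selectivity to MDR cells.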

[18] = test system: NCI-H460; assay: Induction of superoxide anion generation in multidrug resistant human NCI-H460 cells at 25 uM after 72 hrs by DHE staining-based flow cytometric analysis relative to control; assay type: functional, cell-based
Outline: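 Seeded as for cell death (50,000 or 100,000 cells/well), treated 72 h at 25 µM, with CDDP 5 µM as control. Adherent cells trypsinized and loaded with 1 µM DHE for 30 min at 37 °C in the dark, then washed twice in PBS. Flow cytometry at ex 488/em 585 nm (FL2-H). Mean fluorescence intensity corrected for autofluorescence and compared with untreated control.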

[19] = test system: HaCaT; assay: Induction of apoptosis in human HaCaT cells assessed as late apoptotic/necrotic cells at 25 uM after 72 hrs by annexin-V/propidium iodide staining-based flow cytometric analysis (reference value: 0.2%); assay type: cell-based
[20] = test system: NCI-H460; assay: Induction of apoptosis in multidrug resistant human NCI-H460 cells assessed as early apoptotic cells at 25 uM after 72 hrs by annexin-V/propidium iodide staining-based flow cytometric analysis (reference value: 1.1%); assay type: functional
[21] = test system: NCI-H460; assay: Induction of apoptosis in multidrug resistant human NCI-H460 cells assessed as live cells at 25 uM after 72 hrs by annexin-V/propidium iodide staining-based flow cytometric analysis (reference value: 96.4%); assay type: functional
[22] = test system: NCI-H460; assay: Induction of apoptosis in multidrug resistant human NCI-H460 cells assessed as dead cells at 25 uM after 72 hrs by annexin-V/propidium iodide staining-based flow cytometric analysis (reference value: 1.5%); assay type: functional
[23] = test system: NCI-H460; assay: Induction of apoptosis in human NCI-H460 cells assessed as late apoptotic/necrotic cells at 25 uM after 72 hrs by annexin-V/propidium iodide staining-based flow cytometric analysis (reference value: 0.2%); assay type: functional
[24] = Selectivity ratio of IC30/IC50 for human HaCaT cells to IC30/IC50 for human NCI-H460 cells; assay type: ADME, cell-based; conditions: HaCaT cells versus NCI-H460 cells; outline: as §3
[25] = test system: HaCaT; assay: Induction of apoptosis in human HaCaT cells assessed as dead cells at 25 uM after 72 hrs by annexin-V/propidium iodide staining-based flow cytometric analysis (reference value: 2.8%); assay type: cell-based
[26] = test system: HaCaT; assay: Induction of apoptosis in human HaCaT cells assessed as early apoptotic cells at 25 uM after 72 hrs by annexin-V/propidium iodide staining-based flow cytometric analysis (reference value: 0.2%); assay type: cell-based
[27] = test system: NCI-H460; assay: Induction of apoptosis in human NCI-H460 cells assessed as dead cells at 25 uM after 72 hrs by annexin-V/propidium iodide staining-based flow cytometric analysis (reference value: 1.2%); assay type: functional
[28] = Induction of apoptosis in human HaCaT cells assessed as live cells at 25 uM after 72 hrs by annexin-V/propidium iodide staining-based flow cytometric analysis (reference value: 96.8%); assay type: cell-based; conditions: read-out: Activity
[29] = test system: NCI-H460; assay: Induction of apoptosis in human NCI-H460 cells assessed as early apoptotic cells at 25 uM after 72 hrs by annexin-V/propidium iodide staining-based flow cytometric analysis (reference value: 0.3%); assay type: functional
[30] = Selectivity ratio of IC30/IC50 for human HaCaT cells to IC30/IC50 for multidrug resistant human NCI-H460 cells; assay type: ADME, cell-based; conditions: HaCaT cells versus multidrug resistant NCI-H460 cells; outline: as §3
[31] = test system: NCI-H460; assay: Induction of apoptosis in multidrug resistant human NCI-H460 cells assessed as late apoptotic/necrotic cells at 25 uM after 72 hrs by annexin-V/propidium iodide staining-based flow cytometric analysis (reference value: 1%); assay type: functional
[32] = test system: NCI-H460; assay: Induction of apoptosis in human NCI-H460 cells assessed as live cells at 25 uM after 72 hrs by annexin-V/propidium iodide staining-based flow cytometric analysis (reference value: 98.3%); assay type: functional

SMILES	MIC [1] [µM]	MIC [2] [µM]	MIC [3] [µM]	MIC [4] [µM]	MIC [5] [µM]	MIC [6] [µM]	MIC [7] [µM]	IC30 [8] [µM]	IC50 [8] [µM]	IC50 [9] [µM]	IC30 [9] [µM]	MIC [10] [µM]	MIC [11] [µM]	IC30 [12] [µM]	IC50 [12] [µM]	MIC [13] [µM]	MIC [14] [µM]	MIC [15] [µM]	MIC [16] [µM]	Activity [18]	other results
CNC1=CC(=O)C=C(C(C)(C)C)C1=O	813 (≈ 157 µg/mL)	1620 (≈ 313 µg/mL)	1620 (≈ 313 µg/mL)	1620 (≈ 313 µg/mL)	202 (≈ 39 µg/mL)	3240 (≈ 626 µg/mL)	51 (≈ 9.86 µg/mL)	14	25	10	8	202 (≈ 39 µg/mL)	1620 (≈ 313 µg/mL)	15	23	1620 (≈ 313 µg/mL)	1620 (≈ 313 µg/mL)	3240 (≈ 626 µg/mL)	103 (≈ 19.9 µg/mL)		
NCC[C@H](O)C(=O)N[C@@H]1C[C@H](N)[C@@H](O[C@H]2O[C@H](CN)[C@@H](O)[C@H](O)[C@H]2O)[C@H](O)[C@H]1O[C@H]1O[C@H](CO)[C@@H](O)[C@H](N)[C@H]1O [AMIKACIN]	3 (≈ 1.76 µg/mL)	26 (≈ 15.2 µg/mL)	14 (≈ 8.2 µg/mL)	72 (≈ 42.2 µg/mL)	9 (≈ 5.27 µg/mL)		19 (≈ 11.1 µg/mL)					14 (≈ 8.2 µg/mL)	3 (≈ 1.76 µg/mL)			12 (≈ 7.03 µg/mL)		85 (≈ 49.8 µg/mL)			
CCCCNC1=CC(=O)C=C(C[C@]2(C)[C@@H](C)CC[C@]3(C)C(C)=CCC[C@@H]23)C1=O								9	16	16	11			3	6						selectivity ratio [17]: <=1.5
CCCCCCCCNC1=CC(=O)C(C(C)(C)C)=CC1=O	4300 (≈ 1250 µg/mL)	2150 (≈ 626 µg/mL)	2150 (≈ 626 µg/mL)	4300 (≈ 1250 µg/mL)	4300 (≈ 1250 µg/mL)	4300 (≈ 1250 µg/mL)	4300 (≈ 1250 µg/mL)	18	70	> 100	> 100	2150 (≈ 626 µg/mL)	4300 (≈ 1250 µg/mL)	21	65	2150 (≈ 626 µg/mL)	4300 (≈ 1250 µg/mL)	2150 (≈ 626 µg/mL)	2150 (≈ 626 µg/mL)	inactive	Activity [19]: 0.5%; Activity [20]: 0.2%; Activity [21]: 83.9%; Activity [22]: 14%; Activity [23]: 1.7%; selectivity ratio [24]: ≤ 1.5; Activity [25]: 5.7%; Activity [26]: 0%; Activity [27]: 17.3%; viability at 72 h, 25 µM [28]: 93.8%; Activity [29]: 0.1%; selectivity ratio [30]: ≤ 1.5; Activity [31]: 1.9%; Activity [32]: 80.9%
CC(C)(C)C1=CC(=O)C(NCCc2ccccc2)=CC1=O	2210 (≈ 626 µg/mL)	2210 (≈ 626 µg/mL)	4420 (≈ 1250 µg/mL)	4420 (≈ 1250 µg/mL)		2210 (≈ 626 µg/mL)		17	35	> 100	> 100	4420 (≈ 1250 µg/mL)	2210 (≈ 626 µg/mL)	11	33	2210 (≈ 626 µg/mL)	2210 (≈ 626 µg/mL)	2210 (≈ 626 µg/mL)	1110 (≈ 313 µg/mL)	inactive	Activity [19]: 1.7%; Activity [20]: 1.3%; Activity [21]: 81%; Activity [22]: 14.1%; Activity [23]: 5.4%; selectivity ratio [24]: ≤ 1.5; Activity [25]: 8.3%; Activity [26]: 0.8%; Activity [27]: 13%; viability at 72 h, 25 µM [28]: 89.2%; Activity [29]: 0.8%; selectivity ratio [30]: ≤ 1.5; Activity [31]: 3.6%; Activity [32]: 80.8%
CCCCNC1=CC(=O)C=C(C(C)(C)C)C1=O		1240 (≈ 291 µg/mL)	620 (≈ 146 µg/mL)	1240 (≈ 291 µg/mL)	9 (≈ 2.12 µg/mL)	154 (≈ 36.2 µg/mL)	9 (≈ 2.12 µg/mL)	4	14	11	7	9 (≈ 2.12 µg/mL)	154 (≈ 36.2 µg/mL)	4	13		77 (≈ 18.1 µg/mL)	620 (≈ 146 µg/mL)	620 (≈ 146 µg/mL)		

Reference: ChEMBL document CHEMBL3822380, “Simple avarone mimetics as selective agents against multidrug resistant cancer cells” (Eur J Med Chem, 2016)
